Measurements as given in PMC3537910 (European journal of nuclear medicine and molecular imaging, 2012).
Values joined by “and” are separate entries in the source; they are usually repeats but may differ in a detail not shown here. Equal entries are not always repeated.

Legend:
mGluR1 [1] = biological target: T1, mGluR1 (Rattus norvegicus, UniProt P23385); assay: pharmacological validation: blocking of LY2428703 tracer specific binding; format: in vivo; conditions: i.v. administration, LY2428703 as non-labeled tracer
T1 sequence (P23385 19-1199): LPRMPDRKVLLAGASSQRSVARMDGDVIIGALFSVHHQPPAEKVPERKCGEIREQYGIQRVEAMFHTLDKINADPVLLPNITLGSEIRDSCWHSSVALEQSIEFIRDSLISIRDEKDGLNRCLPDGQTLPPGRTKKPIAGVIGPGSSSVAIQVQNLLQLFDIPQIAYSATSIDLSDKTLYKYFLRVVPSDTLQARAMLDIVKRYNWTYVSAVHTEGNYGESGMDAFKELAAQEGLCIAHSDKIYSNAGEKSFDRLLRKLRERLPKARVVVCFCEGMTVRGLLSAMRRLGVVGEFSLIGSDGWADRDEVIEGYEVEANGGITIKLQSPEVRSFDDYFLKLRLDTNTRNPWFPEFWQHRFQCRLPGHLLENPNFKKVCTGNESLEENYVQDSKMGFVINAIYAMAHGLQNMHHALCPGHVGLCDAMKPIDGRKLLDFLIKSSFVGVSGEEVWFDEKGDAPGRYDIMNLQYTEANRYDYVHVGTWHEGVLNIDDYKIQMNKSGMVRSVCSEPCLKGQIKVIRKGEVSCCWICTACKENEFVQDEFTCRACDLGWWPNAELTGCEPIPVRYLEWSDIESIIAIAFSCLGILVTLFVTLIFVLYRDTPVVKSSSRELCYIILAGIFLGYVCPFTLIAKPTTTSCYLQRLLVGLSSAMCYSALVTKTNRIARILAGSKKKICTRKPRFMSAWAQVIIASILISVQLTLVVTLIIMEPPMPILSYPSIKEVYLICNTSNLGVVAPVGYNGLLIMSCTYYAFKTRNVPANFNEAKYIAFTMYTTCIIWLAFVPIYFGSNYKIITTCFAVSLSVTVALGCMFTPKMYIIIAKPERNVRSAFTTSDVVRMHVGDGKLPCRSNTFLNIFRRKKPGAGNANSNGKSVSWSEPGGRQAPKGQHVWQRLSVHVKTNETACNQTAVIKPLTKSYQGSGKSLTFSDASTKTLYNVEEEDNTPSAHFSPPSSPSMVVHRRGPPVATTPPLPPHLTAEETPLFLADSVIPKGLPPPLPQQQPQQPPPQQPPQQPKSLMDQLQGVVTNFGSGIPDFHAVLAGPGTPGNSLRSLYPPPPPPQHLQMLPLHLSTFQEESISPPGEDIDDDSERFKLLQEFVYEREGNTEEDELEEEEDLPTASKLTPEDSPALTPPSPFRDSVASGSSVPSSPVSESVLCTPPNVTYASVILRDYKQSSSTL

mGluR1 [2] = biological target: T2, mGluR1 (Homo sapiens, UniProt Q13255); format: cell-based; conditions: from IC50 8.9 and 118 nM
T2 sequence (Q13255 19-1194): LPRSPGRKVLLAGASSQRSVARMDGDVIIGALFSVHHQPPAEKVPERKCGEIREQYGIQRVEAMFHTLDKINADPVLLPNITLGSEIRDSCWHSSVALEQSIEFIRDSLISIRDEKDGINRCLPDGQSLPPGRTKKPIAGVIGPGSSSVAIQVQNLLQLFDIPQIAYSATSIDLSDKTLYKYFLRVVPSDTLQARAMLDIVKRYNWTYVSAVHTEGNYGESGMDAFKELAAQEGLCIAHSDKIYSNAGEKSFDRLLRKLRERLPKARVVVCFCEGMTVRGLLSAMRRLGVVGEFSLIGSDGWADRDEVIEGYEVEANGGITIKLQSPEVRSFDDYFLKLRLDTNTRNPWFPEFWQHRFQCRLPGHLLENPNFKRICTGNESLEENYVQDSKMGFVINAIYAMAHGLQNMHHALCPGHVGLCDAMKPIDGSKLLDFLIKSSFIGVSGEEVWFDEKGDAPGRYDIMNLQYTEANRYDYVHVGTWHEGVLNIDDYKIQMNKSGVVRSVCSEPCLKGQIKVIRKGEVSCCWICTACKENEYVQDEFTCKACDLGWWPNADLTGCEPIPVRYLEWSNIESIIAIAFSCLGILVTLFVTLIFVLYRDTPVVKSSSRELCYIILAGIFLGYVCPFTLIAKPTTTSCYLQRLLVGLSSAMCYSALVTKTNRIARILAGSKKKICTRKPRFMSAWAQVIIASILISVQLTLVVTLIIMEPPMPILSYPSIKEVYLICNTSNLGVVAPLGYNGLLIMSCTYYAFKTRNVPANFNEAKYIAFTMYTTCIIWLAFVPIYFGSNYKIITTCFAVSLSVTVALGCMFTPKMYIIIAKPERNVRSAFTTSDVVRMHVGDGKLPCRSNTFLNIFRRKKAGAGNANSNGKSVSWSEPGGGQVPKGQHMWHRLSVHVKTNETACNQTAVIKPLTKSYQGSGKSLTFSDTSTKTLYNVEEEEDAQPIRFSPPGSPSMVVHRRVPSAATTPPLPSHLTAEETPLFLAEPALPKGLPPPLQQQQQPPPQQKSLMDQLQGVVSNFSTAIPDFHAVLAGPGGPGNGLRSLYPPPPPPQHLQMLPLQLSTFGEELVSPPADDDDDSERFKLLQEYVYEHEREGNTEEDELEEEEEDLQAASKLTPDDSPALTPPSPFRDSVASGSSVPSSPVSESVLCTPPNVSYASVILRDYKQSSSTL
Outline: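 Calcium mobilization was measured in cells expressing individual human mGlu receptors (1, 2, 3, 4, 5, 7, 8). Agonism: % stimulation by test compound alone relative to maximal glutamate response. Antagonism: % inhibition of the EC90 glutamate response. Potentiation: % increase of an EC10 glutamate response relative to the ECmax response.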

[3] = LC-MS/MS rat brain kinetic analysis with non-labeled tracer; format: in vivo; conditions: 10 μg/kg dose, 15 minutes
[4] = metabolic stability in liver microsomes, monkey; format: in vitro ADME; conditions: monkey hepatic microsomes, 30 minutes, n = 2
[5] = mouse, in vivo
human P-gp = human P-gp (Homo sapiens, UniProt P08183); assay: P-gp substrate identification in MDCK cells transfected with wild-type MDR1; format: in vitro ADME
human P-gp, sequence (P08183 whole entry): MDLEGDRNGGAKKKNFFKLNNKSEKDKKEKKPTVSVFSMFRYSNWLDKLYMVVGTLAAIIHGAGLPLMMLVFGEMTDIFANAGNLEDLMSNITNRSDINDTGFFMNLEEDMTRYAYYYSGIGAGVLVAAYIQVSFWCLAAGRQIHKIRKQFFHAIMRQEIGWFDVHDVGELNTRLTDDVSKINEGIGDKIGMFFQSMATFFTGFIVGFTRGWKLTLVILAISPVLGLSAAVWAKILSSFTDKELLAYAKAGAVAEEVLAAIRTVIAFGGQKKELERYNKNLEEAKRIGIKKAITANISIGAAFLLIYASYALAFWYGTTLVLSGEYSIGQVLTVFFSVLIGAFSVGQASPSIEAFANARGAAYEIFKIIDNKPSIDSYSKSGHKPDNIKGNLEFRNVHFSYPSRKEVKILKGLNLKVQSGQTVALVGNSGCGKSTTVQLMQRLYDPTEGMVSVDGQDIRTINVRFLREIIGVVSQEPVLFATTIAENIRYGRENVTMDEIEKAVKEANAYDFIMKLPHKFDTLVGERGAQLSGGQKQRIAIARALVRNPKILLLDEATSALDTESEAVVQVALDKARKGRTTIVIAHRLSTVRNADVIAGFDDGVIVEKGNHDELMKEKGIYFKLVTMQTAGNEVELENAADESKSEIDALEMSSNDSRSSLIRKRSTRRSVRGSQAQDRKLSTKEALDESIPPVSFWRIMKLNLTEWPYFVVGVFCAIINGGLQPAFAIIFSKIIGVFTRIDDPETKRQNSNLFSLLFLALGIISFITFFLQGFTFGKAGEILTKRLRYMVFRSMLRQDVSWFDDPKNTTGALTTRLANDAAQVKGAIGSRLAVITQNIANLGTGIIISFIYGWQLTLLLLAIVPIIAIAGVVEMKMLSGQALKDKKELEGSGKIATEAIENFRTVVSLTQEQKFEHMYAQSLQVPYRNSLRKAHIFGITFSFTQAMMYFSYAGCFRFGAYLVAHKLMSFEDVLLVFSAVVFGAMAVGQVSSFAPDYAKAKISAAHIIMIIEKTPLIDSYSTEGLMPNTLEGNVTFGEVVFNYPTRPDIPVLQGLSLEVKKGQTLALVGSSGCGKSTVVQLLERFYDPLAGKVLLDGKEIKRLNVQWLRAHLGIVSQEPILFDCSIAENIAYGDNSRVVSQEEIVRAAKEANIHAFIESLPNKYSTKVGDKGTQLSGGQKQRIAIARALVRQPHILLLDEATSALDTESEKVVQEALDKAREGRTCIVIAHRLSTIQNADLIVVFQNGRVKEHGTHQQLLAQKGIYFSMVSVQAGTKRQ

[6] = metabolic stability in liver microsomes, rat; format: in vitro ADME; conditions: rat hepatic microsomes, 30 minutes, n = 2
mGluR1 [7] = biological target: T2, mGluR1; assay: competition binding assay with 3H-LSN456066, human; conditions: humans
[8] = calibrated Mouse Brain Uptake Assay; conditions: cMBUA
mGluR1 [9] = biological target: T1, mGluR1; assay: mGluR1 occupancy experiment, non-labeled JNJ16259685 as tracer; format: in vivo; conditions: oral administration
[10] = metabolic stability in liver microsomes, dog; format: in vitro ADME; conditions: dog hepatic microsomes, 30 minutes, n = 3
[11] = metabolic stability in liver microsomes, mouse; format: in vitro ADME; conditions: mouse hepatic microsomes, 30 minutes, n = 3
mGluR5 = mGluR5 (Rattus norvegicus, UniProt P31424); assay: PET imaging, cross-reactivity with mGluR5 receptors; format: in vivo
mGluR5, sequence (P31424 21-1203): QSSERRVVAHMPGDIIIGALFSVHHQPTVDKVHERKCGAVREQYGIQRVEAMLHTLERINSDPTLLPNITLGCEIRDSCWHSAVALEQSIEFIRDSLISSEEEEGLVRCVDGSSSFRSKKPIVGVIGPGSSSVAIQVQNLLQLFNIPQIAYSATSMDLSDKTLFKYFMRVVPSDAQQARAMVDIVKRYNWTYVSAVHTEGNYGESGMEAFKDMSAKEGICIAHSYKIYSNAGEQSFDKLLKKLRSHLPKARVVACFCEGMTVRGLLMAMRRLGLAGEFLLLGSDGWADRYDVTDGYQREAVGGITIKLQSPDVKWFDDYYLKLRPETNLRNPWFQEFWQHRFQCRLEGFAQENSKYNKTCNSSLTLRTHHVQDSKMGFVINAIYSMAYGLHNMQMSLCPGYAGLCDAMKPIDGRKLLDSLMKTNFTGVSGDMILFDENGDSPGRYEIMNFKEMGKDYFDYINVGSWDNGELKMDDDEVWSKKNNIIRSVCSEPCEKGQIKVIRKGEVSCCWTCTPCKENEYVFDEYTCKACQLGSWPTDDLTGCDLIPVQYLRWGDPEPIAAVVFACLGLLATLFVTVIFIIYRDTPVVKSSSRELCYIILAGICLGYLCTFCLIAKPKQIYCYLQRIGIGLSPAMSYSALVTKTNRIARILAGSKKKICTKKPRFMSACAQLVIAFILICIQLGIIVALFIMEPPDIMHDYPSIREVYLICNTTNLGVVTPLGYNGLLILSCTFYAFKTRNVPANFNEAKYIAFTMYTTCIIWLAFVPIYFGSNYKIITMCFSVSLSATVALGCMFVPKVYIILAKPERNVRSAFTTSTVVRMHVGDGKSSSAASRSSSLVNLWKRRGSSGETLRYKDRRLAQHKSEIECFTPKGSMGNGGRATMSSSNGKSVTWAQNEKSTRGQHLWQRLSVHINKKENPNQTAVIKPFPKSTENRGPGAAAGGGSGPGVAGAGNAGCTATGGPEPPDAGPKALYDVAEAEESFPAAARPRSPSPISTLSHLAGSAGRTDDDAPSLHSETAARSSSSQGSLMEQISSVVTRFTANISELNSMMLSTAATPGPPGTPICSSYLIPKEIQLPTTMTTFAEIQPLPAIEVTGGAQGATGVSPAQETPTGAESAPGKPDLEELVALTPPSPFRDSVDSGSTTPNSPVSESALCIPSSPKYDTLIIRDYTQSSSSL

[12] = LogD7.4 measurement in octanol; format: physicochemical; conditions: n = 6
mGluR1 [13] = biological target: T1, mGluR1; assay: PET imaging, specific binding in rat brain; format: in vivo; conditions: baseline vs blocked scans
ABCB1 (P-gp) = conditions: wild type vs knock-out mice, PET
ABCG2 (BCRP) = ABCG2 (BCRP) (Mus musculus, UniProt Q7TMS5); conditions: wild type vs knock-out mice, PET
[14] = one hour at 37 °C
[15] = reference compound; cited from earlier work
[16] = MDCK monolayers overexpressing human P-gp
[17] = rat brain, 30 minutes after injection
[18] = rat cerebellum, 30 minutes after injection
[19] = rat, 30 minutes after injection
[20] = tissue without blood, mean of two measurements

COC1CCC(C(=O)c2ccc3nc4c(cc3c2)CCCO4)CC1 (stereo not drawn) [JNJ16259685]
in vivo mGluR1 ED50 (mGluR1 [1]): 1.4 ± 0.1 mg/kg

COc1ccc(-c2nsc(NC(=O)[C@@H]3C[C@H]3C)c2C)cc1 [LY2428703]
affinity for mGluR1 relative to mGluR5 (mGluR1 [2]): > 10 fold | tracer level in rat cerebellum [3]: 330 % SUV | percent of compound metabolized [4]: 90.1 ± 3.1% | clearance from brain, percent loss in concentration from five to 60 minutes [5]: > 95% | clearance from plasma, percent loss in concentration from five to 60 minutes [5]: > 95% | B-A/A-B flux ratio (human P-gp; [16]): ~ 1.0 | P-gp substrate identification (human P-gp; [16]): not a P-gp substrate | mass balance recovery (human P-gp; MDCK monolayers, n=8): 108 ± 10% | passive permeability coefficient (human P-gp; MDCK monolayers, n=8): 62 ± 3 ×10⁻⁶ cm/s and 60 ×10⁻⁶ cm/s | percent of compound metabolized [6]: 91.1 ± 3.4% | affinity of LY2428703 relative to LSN2606428 (mGluR1 [7]): about 20 fold | dose distributed to brain as percent of cardiac output [8]: 84% | blood-brain barrier permeability coefficient ([8]; mouse): 19 ×10⁻⁶ cm/s | percent of dose delivered to the brain ([8]; mouse, over the 10-fold range of doses): 1.2–1.6% and 1.6 ± 0.2% | rat mGluR1 occupancy (mGluR1 [9]): dose-dependently occupied | percent of compound metabolized [10]: 65.0 ± 15.5% | percent of compound metabolized [11]: 79.5 ± 14.7%

Cc1nc(C#Cc2cccnc2)cs1 [MTEP, 3-((2-Methyl-4-thiazolyl)ethynyl)pyridine, reference compound]
effect of pretreatment on forebrain uptake of 11C-LY2428703 (mGluR5; 5 mg/kg, rat, n=2): not affected

Cc1c(-c2ccc(O[11CH3])cc2)nsc1NC(=O)[C@@H]1C[C@H]1C [^11C-LY2428703]
LogD7.4 [12]: 4.02 ± 0.09 | PET signal in rat cerebellum (mGluR1 [13]): large specific and displaceable signal | substrate for ABCB1 transporter at the blood-brain barrier (ABCB1 (P-gp)): not a substrate | affinity for mGluR5s in vivo (PET) (mGluR5; rats pretreated with MTEP 5 mg/kg): negligible affinity | substrate for ABCG2 transporter at the blood-brain barrier (ABCG2 (BCRP)): not a substrate | regional concentration ratios of the radiometabolite (cerebellum/brain, cerebellum/plasma, brain/plasma): < 1.0 | parent radioligand, % of brain radioactivity [17]: 82.7% | radiometabolite, % of brain radioactivity [17]: 17.2% | parent radioligand, % of cerebellar radioactivity [18]: 96.2% and > 96% | radiometabolite, % of cerebellar radioactivity [18]: ~ 3.5% and 3.7% and 3–4% | parent radioligand, % of plasma radioactivity (rat plasma, 30 minutes after injection): 75% | %SUV concentration of parent in brain [19]: 49 %SUV | %SUV concentration of parent in cerebellum [19]: 156 %SUV | %SUV concentration of parent in plasma [19]: 122 %SUV | %SUV concentration of parent in urine [19]: 2.7 %SUV | %SUV concentration of the major radiometabolite in brain [19]: 10.2 %SUV | %SUV concentration of the major radiometabolite in cerebellum [19]: 6.1 %SUV | %SUV concentration of the major radiometabolite in plasma [19]: 38.5 %SUV | %SUV concentration of the major radiometabolite in urine [19]: 161 %SUV | parent concentration ratio brain/plasma [19]: < 1.0 | parent concentration ratio cerebellum/brain [19]: 3.2 and 3.2–3.5 | parent concentration ratio cerebellum/plasma [19]: 1.3 | parent radioligand in brain [20]: 48 %SUV | parent radioligand in cerebellum [20]: 169 %SUV | parent radioligand, % of brain activity [20]: 82.5% | parent radioligand, % of cerebellar activity [20]: 95.8% | radiometabolite in brain [20]: 9.5 %SUV | radiometabolite in cerebellum [20]: 5.6 %SUV | radiometabolite, % of brain activity [20]: 16.5% | radiometabolite, % of cerebellar activity [20]: 3.3% | stability in rat whole blood and brain homogenates [14]: no biotransformation products were detected

[3H]O[3H] [tritiated water]
brain levels, percent of the dose [15]: 1.9 ± 0.2%
